Results gathered from unrelated publications.
Compare with care: the assays were run in different laboratories.
BTK: Tyrosine-protein kinase BTK (BTK, Homo sapiens, UniProt Q06187)

SMILES | target | test | setting | quantity | value
COc1ccc2oc(-c3ccc4nc(N)oc4c3)c/c(=N\c3ccccc3NC(=O)CCN)c2c1 | Tyrosine-protein kinase BTK (BTK, Homo sapiens, UniProt Q06187, R28H) | cell-free assay | 1 µM | remaining signal | 99%
COc1ccc2[nH]c3c4[nH]c5ccc(OC)cc5c4c4c(c3c2c1)C(=O)NC4=O | BTK | binding, competition with immobilised ligand | 1 µM | remaining binding | 74%
N#Cc1ccc(NC(=O)Nc2ccccc2)cc1 | BTK | cell-free assay, competition with immobilised ligand | 25 µM | remaining binding | 89%
C=CC(=O)Nc1cccc(Oc2nc(Nc3ccc(N4CCN(C)CC4)cc3)nc3ccoc23)c1 | Tyrosine-protein kinase BTK, non-phosphorylated (BTK, Homo sapiens, UniProt Q06187) | cell-free assay, TR-FRET |  | kinact/KI | 219000 M⁻¹ s⁻¹
Cc1nc(Nc2ncc(C(=O)Nc3c(C)cccc3Cl)s2)cc(N2CC[C@H](N)C2)n1 | BTK | enzyme activity, inhibitor, mobility shift | 1 nM | inhibition | 65%
CCCCC(=O)Nc1ccc(-c2ccc3ncn(CCC)c(=O)c3c2)cn1 | BTK | binding, competition with immobilised ligand | 0.5 µM | remaining binding | 89%
Cc1nc(Nc2ncc(C(=O)Nc3c(C)cccc3Cl)s2)cc(N2CCC(O)CC2)n1 | BTK | enzyme activity, inhibitor, mobility shift | 1 nM | inhibition | 77%
C#Cc1cnc(Nc2ccnc(CO)c2)nc1Nc1ccccc1S(C)(=O)=NC#N (stereo not shown) | BTK | cell-free assay | 1 µM | remaining signal | 41%
CN1CCN(C(=O)c2ccc(NC(=O)Nc3ccc(N(C)c4ccnc(Nc5ccc(CS(C)(=O)=O)cc5)n4)cc3)cc2)CC1 | BTK | binding, competition with immobilised ligand | 1 µM | remaining binding | 50%
CO[C@@H]1[C@H](N(C)C(=O)c2ccccc2)C[C@H]2O[C@]1(C)n1c3ccccc3c3c4c(c5c6ccccc6n2c5c31)C(=O)NC4 | BTK | enzyme activity, inhibitor | 1 µM | inhibition | 0%
C1=C/COCc2cc(ccc2OCCN2CCCC2)Nc2nccc(n2)-c2cccc(c2)COC/1 | BTK | cell-free assay | 0.1 µM | remaining signal | 100%
CC#CC(=O)N1CCC[C@H]1c1nc(-c2ccc(C(=O)Nc3ccccn3)cc2)c2c(N)nccn12 | BTK | enzyme activity, inhibitor | 1 µM | inhibition | 100%
[2H]c1cc(C)c(NC(=O)c2cnc(Nc3cc(N4CC[C@@H](O)C4)nc(C)n3)s2)c(Cl)c1 | BTK | enzyme activity, inhibitor, mobility shift | 1 nM | inhibition | 73%
